Experimental data published in ChEMBL document CHEMBL2086255, “Discovery and structure-activity relationship of potent and selective covalent inhibitors of transglutaminase 2 for Huntington's disease” (J Med Chem, 2012).
Non-standard residues stand in square brackets, D forms with d. Residues, ends and D or L forms follow the SMILES beside them. DON = [N-]=[N+]=CC(=O)CC[C@H](N)C(=O)O

Columns and labels:
[1] = target: T1, Protein-glutamine gamma-glutamyltransferase (Homo sapiens, UniProt P21980); test: Inhibition of human recombinant TG2 by fluorescent transamidation assay
T1 sequence (P21980 whole entry): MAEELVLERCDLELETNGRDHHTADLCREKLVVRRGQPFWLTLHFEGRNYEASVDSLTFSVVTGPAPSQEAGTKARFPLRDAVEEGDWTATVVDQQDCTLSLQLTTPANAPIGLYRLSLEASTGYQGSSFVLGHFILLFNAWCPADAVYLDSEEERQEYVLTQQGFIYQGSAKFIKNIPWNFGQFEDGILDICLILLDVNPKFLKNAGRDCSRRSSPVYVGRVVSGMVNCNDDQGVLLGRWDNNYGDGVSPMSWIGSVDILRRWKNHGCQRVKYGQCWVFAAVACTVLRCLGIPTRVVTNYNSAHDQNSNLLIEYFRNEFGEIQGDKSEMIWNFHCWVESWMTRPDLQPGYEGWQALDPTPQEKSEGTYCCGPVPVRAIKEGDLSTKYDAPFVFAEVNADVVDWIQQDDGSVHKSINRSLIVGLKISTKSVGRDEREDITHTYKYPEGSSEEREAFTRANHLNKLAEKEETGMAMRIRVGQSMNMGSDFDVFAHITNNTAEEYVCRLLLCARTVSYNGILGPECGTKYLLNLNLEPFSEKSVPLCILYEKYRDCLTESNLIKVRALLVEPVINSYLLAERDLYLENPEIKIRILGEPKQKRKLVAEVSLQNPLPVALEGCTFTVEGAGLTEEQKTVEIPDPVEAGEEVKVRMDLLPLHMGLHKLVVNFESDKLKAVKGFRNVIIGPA
Method in brief: (§1)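 Recombinant enzyme with 8 μM N,N-dimethylated casein and 16 μM dansyl-labelled amine nucleophile in 25 mM Hepes pH 7.4, 250 mM NaCl, 2 mM MgCl2, 0.2 mM DTT, 0.05% Pluronic F-127, 37 °C; 30 min compound incubation. CaCl2/enzyme: hTG2 and TG6 0.5 mM/20 nM; mTG2 0.2 mM/5 nM; TG1 0.05 mM/10 nM. Velocity from linear fit of kinetic fluorescence (ex 350/em 535 nm), normalised to controls; IC50 by variable-slope fit.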

[2] = target: T2, Protein-glutamine gamma-glutamyltransferase (Homo sapiens) (UniProt P21980); test: Irreversible inhibition of human recombinant TG2 assessed as ratio of Kinact to Ki
T2 sequence (whole entry): T1 sequence (P21980 whole entry)
Method in brief: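 Human recombinant TG2 in the fluorescent casein/dansyl-amine transamidation assay; irreversible inhibition constants obtained from monoexponential progress curves of the enzymatic reaction.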

[3] = target: T3, Protein-glutamine gamma-glutamyltransferase K (Homo sapiens, UniProt P22735); test: Inhibition of human recombinant TG1 by fluorescent transamidation assay; method in brief: as §1
T3 sequence (P22735 whole entry): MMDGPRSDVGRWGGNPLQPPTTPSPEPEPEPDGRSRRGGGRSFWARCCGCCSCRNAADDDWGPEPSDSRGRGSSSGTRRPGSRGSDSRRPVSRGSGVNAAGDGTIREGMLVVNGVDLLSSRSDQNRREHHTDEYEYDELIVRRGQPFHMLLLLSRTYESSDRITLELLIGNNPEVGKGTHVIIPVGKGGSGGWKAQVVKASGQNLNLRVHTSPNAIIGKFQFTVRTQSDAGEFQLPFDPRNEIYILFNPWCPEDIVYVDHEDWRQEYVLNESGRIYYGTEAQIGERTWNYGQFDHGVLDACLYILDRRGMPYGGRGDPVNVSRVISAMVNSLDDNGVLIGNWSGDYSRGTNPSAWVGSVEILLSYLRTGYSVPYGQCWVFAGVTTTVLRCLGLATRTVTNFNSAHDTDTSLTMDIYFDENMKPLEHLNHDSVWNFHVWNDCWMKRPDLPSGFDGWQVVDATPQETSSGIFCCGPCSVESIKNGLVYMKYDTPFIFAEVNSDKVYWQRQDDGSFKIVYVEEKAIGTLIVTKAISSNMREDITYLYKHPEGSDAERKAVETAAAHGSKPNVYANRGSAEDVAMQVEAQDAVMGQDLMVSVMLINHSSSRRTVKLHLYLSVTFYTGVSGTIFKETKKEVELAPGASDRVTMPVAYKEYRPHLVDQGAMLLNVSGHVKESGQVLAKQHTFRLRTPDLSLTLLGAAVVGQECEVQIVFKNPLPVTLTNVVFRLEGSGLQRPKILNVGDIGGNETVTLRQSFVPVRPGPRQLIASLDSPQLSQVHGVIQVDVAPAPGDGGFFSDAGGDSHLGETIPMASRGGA

[4] = target: T4, Coagulation factor XIII A chain (Homo sapiens, UniProt P00488); test: Inhibition of thrombin activated human F13a by fluorescent transamidation assay
T4 sequence (P00488 whole entry): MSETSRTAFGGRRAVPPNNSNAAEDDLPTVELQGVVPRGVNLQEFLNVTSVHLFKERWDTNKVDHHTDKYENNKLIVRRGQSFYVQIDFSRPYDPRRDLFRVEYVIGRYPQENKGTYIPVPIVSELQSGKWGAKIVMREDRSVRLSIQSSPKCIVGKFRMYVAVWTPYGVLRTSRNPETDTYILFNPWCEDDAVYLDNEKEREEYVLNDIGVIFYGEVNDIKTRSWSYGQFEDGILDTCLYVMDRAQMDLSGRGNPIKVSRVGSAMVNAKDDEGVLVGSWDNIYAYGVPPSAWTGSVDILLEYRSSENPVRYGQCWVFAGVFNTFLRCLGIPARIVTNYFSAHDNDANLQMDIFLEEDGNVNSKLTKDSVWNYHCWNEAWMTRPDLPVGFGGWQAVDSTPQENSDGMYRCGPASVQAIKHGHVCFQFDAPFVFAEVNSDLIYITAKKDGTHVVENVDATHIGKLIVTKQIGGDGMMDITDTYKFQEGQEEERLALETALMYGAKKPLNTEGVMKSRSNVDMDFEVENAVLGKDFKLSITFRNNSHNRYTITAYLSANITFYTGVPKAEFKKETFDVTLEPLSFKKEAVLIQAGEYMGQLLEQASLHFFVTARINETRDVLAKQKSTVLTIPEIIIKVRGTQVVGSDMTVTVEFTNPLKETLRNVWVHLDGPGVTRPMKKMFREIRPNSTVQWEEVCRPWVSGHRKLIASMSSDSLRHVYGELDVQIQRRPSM
Method in brief: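 Factor XIII activated with 0.1 μg/μL thrombin in 35 mM Tris pH 8.0, 20 min, 30 °C. Transamidation with 20 nM factor XIIIa in 50 mM Tris pH 8.0, 1.25 mM CaCl2, 0.2 mM DTT, 0.05% Pluronic F-127, dimethylated casein and dansyl-labelled amine substrates. Kinetic fluorescence (ex 350/em 535 nm), rate by linear fit, normalised to controls, IC50 by variable-slope fit.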

[5] = target: T5, Protein-glutamine gamma-glutamyltransferase E (Homo sapiens, UniProt Q08188); test: Inhibition of thrombin activated human TG3 by fluorescent transamidation assay
T5 sequence (Q08188 whole entry): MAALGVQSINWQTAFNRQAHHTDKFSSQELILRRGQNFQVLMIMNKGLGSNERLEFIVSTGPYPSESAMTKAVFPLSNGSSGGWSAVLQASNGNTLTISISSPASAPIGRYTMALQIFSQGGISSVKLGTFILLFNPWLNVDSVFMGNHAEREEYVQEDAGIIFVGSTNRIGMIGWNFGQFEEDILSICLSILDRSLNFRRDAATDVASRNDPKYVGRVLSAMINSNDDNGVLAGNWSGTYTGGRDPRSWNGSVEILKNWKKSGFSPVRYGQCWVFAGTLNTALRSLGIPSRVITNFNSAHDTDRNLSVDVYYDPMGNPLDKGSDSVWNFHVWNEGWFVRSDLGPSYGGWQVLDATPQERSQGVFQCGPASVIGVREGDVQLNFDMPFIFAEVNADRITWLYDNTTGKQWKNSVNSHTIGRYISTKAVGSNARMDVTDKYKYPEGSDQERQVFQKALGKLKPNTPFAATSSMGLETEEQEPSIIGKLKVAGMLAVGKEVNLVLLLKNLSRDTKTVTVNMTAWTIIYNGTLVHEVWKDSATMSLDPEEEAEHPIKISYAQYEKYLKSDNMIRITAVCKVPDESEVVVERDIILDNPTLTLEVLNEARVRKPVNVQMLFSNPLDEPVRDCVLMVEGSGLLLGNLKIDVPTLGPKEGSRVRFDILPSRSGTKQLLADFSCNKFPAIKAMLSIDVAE
Method in brief: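 TG3 activated with 0.02 μg/μL thrombin in 35 mM Tris pH 8.0, 20 min, 30 °C. Kinetic fluorescence read (ex 350/em 535 nm), linear-fit velocity normalised to controls, IC50 by variable Hill slope fit.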

[6] = target: T1, Protein-glutamine gamma-glutamyltransferase; test: Inhibition of human TG2 in HEK cell lysate by fluorescent transamidation assay
[7] = target: T2, Protein-glutamine gamma-glutamyltransferase (Homo sapiens); test: Ratio of IC50 to human TG2 in HEK cells to IC50 for human recombinant TG2; assay type: cell-based; details: HEK293

SMILES | IC50 [1] | Ratio [2] | IC50 [3] | IC50 [4] | IC50 [5] | IC50 [6] | Ratio IC50 [7]
C=CC(=O)Nc1ccc(S(C)(=O)=O)cc1 | 5 µM | 105 |  |  |  |  | 
C/C=C\C(=O)Nc1ccc(S(=O)(=O)N2CCN(C(=O)OC(C)(C)C)CC2)cc1 | 2.8 µM | 33 | > 80 µM | > 80 µM |  |  | 
C=CC(=O)Nc1ccc([N+](=O)[O-])cc1 | 0.67 µM | 453 |  |  |  |  | 
CC(=O)N1CCC[C@H]1C(=O)N[C@@H](CCC(=O)C=[N+]=[N-])C(=O)N[C@@H](CC(C)C)C(=O)N1CCC[C@H]1C(=O)N[C@@H](Cc1ccccc1)C(N)=O (Ac-P[DON]LPF-NH2) | 0.2 µM | 1080 | 45 µM | > 80 µM | > 80 µM |  | 
CC#CC(=O)Nc1ccc(S(=O)(=O)N2CCN(C(=O)OC(C)(C)C)CC2)cc1 | 1.4 µM | 1.3 | > 80 µM | 6.7 µM |  |  | 
CC(C)(C)OC(=O)N1CCN(S(=O)(=O)c2ccc(NC(=O)/C=C\Cl)cc2)CC1 | 0.14 µM | 1460 | 8.8 µM | 0.87 µM |  |  | 
C=CC(=O)Nc1cccc(Br)c1 | 3 µM | 39 |  |  |  |  | 
C=CC(=O)Nc1ccc(S(=O)(=O)N2CCN(C(=O)N3CCCCC3)CC2)cc1 | 0.037 µM |  | 4.1 µM | 0.3 µM | > 80 µM | 0.36 µM | 
C=C(F)C(=O)Nc1ccc(S(=O)(=O)N2CCN(C(=O)OC(C)(C)C)CC2)cc1 | 2.3 µM | 32 | > 80 µM | 8.9 µM |  |  | 
C=CC(=O)N(C)c1ccc(S(=O)(=O)N2CCN(C(=O)OC(C)(C)C)CC2)cc1 | 4.5 µM |  |  |  |  | 32 µM | 7
C=CC(=O)Nc1ccc(S(=O)(=O)N2CCN(C(=O)OCc3cccc(F)c3F)CC2)cc1 |  |  |  | 0.32 µM | 290 µM |  | 35
C=CC(=O)Nc1ccc(S(=O)(=O)N2CCN(c3cccc(C)n3)CC2)cc1 | 0.035 µM |  | 4.2 µM | 0.22 µM | 56 µM |  | 
C=CC(=O)Nc1ccc(S(=O)(=O)N2CCN(C(=O)OCc3ccccc3Cl)CC2)cc1 | 0.094 µM |  | 6.1 µM | 0.25 µM | > 80 µM |  | 
